Results on 10 compounds are retold here after ChEMBL document CHEMBL1275455, “Resistance and virulence of Pseudomonas aeruginosa clinical strains overproducing the MexCD-OprJ efflux pump” (2008).

Values after ≈ are worked out from the molar mass of the structure shown.

In assay [1] the test system is Pseudomonas aeruginosa. As to the kind of experiment: Antibacterial activity against Pseudomonas aeruginosa EryR by twofold serial dilution method. It counts as functional. An outline of the steps:
(§1)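 MIC by twofold serial dilution in Mueller-Hinton agar with adjusted Ca2+ and Mg2+, spotted with a Steers multiple inoculator at about 10^4 CFU per spot. Plates were incubated at 37°C and read visually at 18 and 24 h. Values are modal MICs of three independent determinations.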

Assay [2] relates to Pseudomonas aeruginosa. As to the kind of experiment: Antibacterial activity against Pseudomonas aeruginosa PAO1 by twofold serial dilution method. It counts as functional. An outline of the steps: as §1
The test system of assay [3] is Pseudomonas aeruginosa. As to the kind of experiment: Antibacterial activity against Pseudomonas aeruginosa FK06 by twofold serial dilution method. It counts as functional. An outline of the steps: as §1
Assay [4] relates to Pseudomonas aeruginosa. Kind of assay: microbe, parasite or virus in culture. Particulars: 2439.
For assay [5], the system named is Pseudomonas aeruginosa. As to the kind of experiment: Antibacterial activity against Pseudomonas aeruginosa 1956 by twofold serial dilution method. It counts as functional. An outline of the steps:
as §1

The subject of assay [6] is Pseudomonas aeruginosa. As to the kind of experiment: Antibacterial activity against Pseudomonas aeruginosa 3308 by twofold serial dilution method. It counts as functional. The method, boiled down: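 MIC by serial twofold agar dilution in cation-adjusted Mueller-Hinton agar, about 10^4 CFU per spot applied with Steers multiple inoculator; plates at 37°C, read visually at 18 and 24 h. Modal values of three independent determinations. For pNF225 carriers, 150 μg/ml ticarcillin was added to growth cultures.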

The subject of assay [7] is Pseudomonas aeruginosa. Kind of assay: microbe, parasite or virus in culture. Particulars: 2126.
Assay [8] relates to Pseudomonas aeruginosa. Kind of assay: Antibacterial activity against Pseudomonas aeruginosa FE60 by twofold serial dilution method. It counts as functional. The method, boiled down: as §1
Assay [9] relates to Pseudomonas aeruginosa. As to the kind of experiment: Activity of beta-lactamase AmpC in Pseudomonas aeruginosa 1956 by spectrophotometry. The method, boiled down: (§2)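 Crude French press lysates tested spectrophotometrically with nitrocefin; activity in nmol nitrocefin·min−1·mg protein−1. Induced activity obtained by adding 50 μg/ml cefoxitin to MHB culture 3 h before end of incubation; uninduced without. Triplicate measurements per strain; run-to-run variation under 15%.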

Assay [10] concerns Pseudomonas aeruginosa. Kind of assay: Activity of beta-lactamase AmpC in Pseudomonas aeruginosa 2126 by spectrophotometry. An outline of the steps:
as §2

For assay [11], the system named is Pseudomonas aeruginosa. Kind of assay: Activity of beta-lactamase AmpC in Pseudomonas aeruginosa EryR by spectrophotometry. An outline of the steps:
as §2

Assay [12] deals with Pseudomonas aeruginosa PAO1. Kind of assay: Activity of beta-lactamase AmpC in Pseudomonas aeruginosa PAO1 by spectrophotometry. The method, boiled down:
as §2

Assay [13] relates to Pseudomonas aeruginosa. Kind of assay: Activity of beta-lactamase AmpC in Pseudomonas aeruginosa 2439 by spectrophotometry. An outline of the steps:
as §2

Assay [14] deals with Pseudomonas aeruginosa. Kind of assay: Activity of beta-lactamase AmpC in Pseudomonas aeruginosa 3308 by spectrophotometry. An outline of the steps:
as §2

Assay [15] deals with Pseudomonas aeruginosa. Kind of assay: Antibacterial activity against Pseudomonas aeruginosa FK06 harboring pNF225 carrying nfxB by twofold serial dilution method. It counts as functional. The method, boiled down: (§3)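 nfxB plasmid pNF225 was electroporated into the strains and kept by adding 150 μg/ml ticarcillin to growth media. MIC by twofold serial dilution in cation-adjusted Mueller-Hinton agar, about 10^4 CFU per spot by Steers inoculator, at 37°C. Plates were read visually at 18 and 24 h. Values are modal MICs of three independent determinations.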

For assay [16], the system named is Pseudomonas aeruginosa. As to the kind of experiment: Antibacterial activity against Pseudomonas aeruginosa 2126 harboring pNF225 carrying nfxB by twofold serial dilution method. It counts as functional. The method, boiled down:
as §3

Assay [17] deals with Pseudomonas aeruginosa. As to the kind of experiment: Antibacterial activity against Pseudomonas aeruginosa 1956 harboring pNF225 carrying nfxB by twofold serial dilution method. It counts as functional. An outline of the steps: as §3
Assay [18] relates to Pseudomonas aeruginosa. Kind of assay: Antibacterial activity against Pseudomonas aeruginosa 3308 harboring pNF225 carrying nfxB by twofold serial dilution method. It counts as functional. The method, boiled down: as §3
Assay [19] relates to Pseudomonas aeruginosa. Kind of assay: Antibacterial activity against Pseudomonas aeruginosa 2439 harboring pNF225 carrying nfxB by twofold serial dilution method. It counts as functional. The method, boiled down: as §3
The test system of assay [20] is Pseudomonas aeruginosa. Kind of assay: Antibacterial activity against Pseudomonas aeruginosa EryR harboring pNF225 carrying nfxB by twofold serial dilution method. It counts as functional. The method, boiled down: as §3

On to `CO/N=C(\C(=O)N[C@@H]1C(=O)N2C(C(=O)[O-])=C(C[N+]3(C)CCCC3)CS[C@H]12)c1csc(N)n1`, for which the MIC in the assay with Pseudomonas aeruginosa [1] stood at 8 µg/mL (≈ 16.6 µM); against Pseudomonas aeruginosa [2] it was 2 µg/mL (≈ 4.16 µM); against Pseudomonas aeruginosa [3] it was 8 µg/mL (≈ 16.6 µM); against Pseudomonas aeruginosa [4], 8 µg/mL (≈ 16.6 µM); against Pseudomonas aeruginosa [5], 2 µg/mL (≈ 4.16 µM); against Pseudomonas aeruginosa [6] it was 4 µg/mL (≈ 8.32 µM). The results for the MIC in the assay with Pseudomonas aeruginosa [7] and in the assay with Pseudomonas aeruginosa [8] were 8 µg/mL (≈ 16.6 µM) and 2 µg/mL (≈ 4.16 µM), respectively.

Regarding `O=C(Cc1cccs1)N[C@@H]1C(=O)N2C(C(=O)O)=C(/C=C/c3ccc([N+](=O)[O-])cc3[N+](=O)[O-])CS[C@H]12`, the Activity in the assay with Pseudomonas aeruginosa [9] was found to be 4550 nmol/min/mg; in the assay on Pseudomonas aeruginosa [10], 5140 nmol/min/mg; in the assay with Pseudomonas aeruginosa [11], 3110 nmol/min/mg; in [12] it was 1820 nmol/min/mg; in the assay with Pseudomonas aeruginosa [13], 2680 nmol/min/mg; in the assay on Pseudomonas aeruginosa [14] it was 2670 nmol/min/mg.

On to `NCC[C@H](O)C(=O)N[C@@H]1C[C@H](N)[C@@H](O[C@H]2O[C@H](CN)[C@@H](O)[C@H](O)[C@H]2O)[C@H](O)[C@H]1O[C@H]1O[C@H](CO)[C@@H](O)[C@H](N)[C@H]1O` [AMIKACIN], for which the MIC in the assay with Pseudomonas aeruginosa [1] was determined as 2 µg/mL (≈ 3.42 µM); against Pseudomonas aeruginosa [15], 1 µg/mL (≈ 1.71 µM); against Pseudomonas aeruginosa [2], 4 µg/mL (≈ 6.83 µM); in the assay with Pseudomonas aeruginosa [3], 1 µg/mL (≈ 1.71 µM); against Pseudomonas aeruginosa [4], 1 µg/mL (≈ 1.71 µM); against Pseudomonas aeruginosa [16], 2 µg/mL (≈ 3.42 µM). The MIC was 2 µg/mL (≈ 3.42 µM) in the assay with Pseudomonas aeruginosa [17]; 1 µg/mL (≈ 1.71 µM) in the assay on Pseudomonas aeruginosa [18]; 1 µg/mL (≈ 1.71 µM) against Pseudomonas aeruginosa [5]; 2 µg/mL (≈ 3.42 µM) in the assay with Pseudomonas aeruginosa [19]; 8 µg/mL (≈ 13.7 µM) against Pseudomonas aeruginosa [20]; 0.5 µg/mL (≈ 0.854 µM) in the assay on Pseudomonas aeruginosa [6]. The MIC in the assay on Pseudomonas aeruginosa [7] and in the assay on Pseudomonas aeruginosa [8] was 1 µg/mL (≈ 1.71 µM) throughout.

For `C[C@H]1[C@H](NC(=O)/C(=N\OC(C)(C)C(=O)O)c2csc(N)n2)C(=O)N1S(=O)(=O)O` [AZTREONAM], the MIC against Pseudomonas aeruginosa [1] was found to be 1 µg/mL (≈ 2.3 µM); against Pseudomonas aeruginosa [15], 4 µg/mL (≈ 9.19 µM); against Pseudomonas aeruginosa [3], 1 µg/mL (≈ 2.3 µM); in the assay with Pseudomonas aeruginosa [4], 1 µg/mL (≈ 2.3 µM); in the assay with Pseudomonas aeruginosa [18], 4 µg/mL (≈ 9.19 µM); in the assay with Pseudomonas aeruginosa [5] it was 1 µg/mL (≈ 2.3 µM). The MIC in the assay on Pseudomonas aeruginosa [6] amounted to 1 µg/mL (≈ 2.3 µM); against Pseudomonas aeruginosa [7], 1 µg/mL (≈ 2.3 µM); against Pseudomonas aeruginosa [8], 4 µg/mL (≈ 9.19 µM).

Take `O=C(N[C@H](CO)[C@H](O)c1ccc([N+](=O)[O-])cc1)C(Cl)Cl` [CHLORAMPHENICOL]: the MIC in the assay with Pseudomonas aeruginosa [1] came out at 128 µg/mL (≈ 396 µM); in the assay with Pseudomonas aeruginosa [15] it was 64 µg/mL (≈ 198 µM); against Pseudomonas aeruginosa [2], 64 µg/mL (≈ 198 µM); against Pseudomonas aeruginosa [3], 128 µg/mL (≈ 396 µM); against Pseudomonas aeruginosa [4], 128 µg/mL (≈ 396 µM); in the assay on Pseudomonas aeruginosa [16] it was 32 µg/mL (≈ 99 µM). The MIC against Pseudomonas aeruginosa [17] is 64 µg/mL (≈ 198 µM); with Pseudomonas aeruginosa [18], 64 µg/mL (≈ 198 µM); in the assay on Pseudomonas aeruginosa [5], 128 µg/mL (≈ 396 µM); in the assay on Pseudomonas aeruginosa [19] it was 64 µg/mL (≈ 198 µM); with Pseudomonas aeruginosa [20], 32 µg/mL (≈ 99 µM); against Pseudomonas aeruginosa [6], 128 µg/mL (≈ 396 µM). Also, the MIC against Pseudomonas aeruginosa [7] worked out at 128 µg/mL (≈ 396 µM); against Pseudomonas aeruginosa [8], 64 µg/mL (≈ 198 µM).

Consider `O=C(O)c1cn(C2CC2)c2cc(N3CCNCC3)c(F)cc2c1=O` [CIPROFLOXACIN], for which the figures for the MIC in the assay with Pseudomonas aeruginosa [18], with Pseudomonas aeruginosa [5] and with Pseudomonas aeruginosa [8] were 0.12 µg/mL (≈ 0.362 µM), 1 µg/mL (≈ 3.02 µM) and 0.12 µg/mL (≈ 0.362 µM), respectively.

Consider `C[C@@H](O)[C@H]1C(=O)N2C(C(=O)O)=C(SCCNC=N)C[C@H]12` [IMIPENEM ANHYDROUS], for which the MIC against Pseudomonas aeruginosa [1] turned out to be 0.5 µg/mL (≈ 1.67 µM); against Pseudomonas aeruginosa [15], 2 µg/mL (≈ 6.68 µM); in the assay on Pseudomonas aeruginosa [2] it was 2 µg/mL (≈ 6.68 µM); against Pseudomonas aeruginosa [3], 0.5 µg/mL (≈ 1.67 µM); in the assay on Pseudomonas aeruginosa [4], 0.5 µg/mL (≈ 1.67 µM); against Pseudomonas aeruginosa [16], 1 µg/mL (≈ 3.34 µM). Also, the MIC in the assay on Pseudomonas aeruginosa [17] amounted to 4 µg/mL (≈ 13.4 µM); against Pseudomonas aeruginosa [18], 2 µg/mL (≈ 6.68 µM); against Pseudomonas aeruginosa [5], 2 µg/mL (≈ 6.68 µM); against Pseudomonas aeruginosa [19] it was 2 µg/mL (≈ 6.68 µM); in the assay with Pseudomonas aeruginosa [20] it was 2 µg/mL (≈ 6.68 µM); in the assay with Pseudomonas aeruginosa [6], 0.12 µg/mL (≈ 0.401 µM). The MIC with Pseudomonas aeruginosa [7] is 0.5 µg/mL (≈ 1.67 µM); in the assay with Pseudomonas aeruginosa [8], 2 µg/mL (≈ 6.68 µM).

For `CC1(C)S[C@@H]2[C@H](NC(=O)[C@H](C(=O)O)c3ccsc3)C(=O)N2[C@H]1C(=O)O` [TICARCILLIN], the MIC in the assay with Pseudomonas aeruginosa [1] was found to be 2 µg/mL (≈ 5.2 µM); in the assay with Pseudomonas aeruginosa [2], 16 µg/mL (≈ 41.6 µM); against Pseudomonas aeruginosa [3], 4 µg/mL (≈ 10.4 µM); with Pseudomonas aeruginosa [4] it was 4 µg/mL (≈ 10.4 µM); with Pseudomonas aeruginosa [5], 8 µg/mL (≈ 20.8 µM); against Pseudomonas aeruginosa [6] it was 2 µg/mL (≈ 5.2 µM). For the same compound, the MIC in the assay with Pseudomonas aeruginosa [7] came to 4 µg/mL (≈ 10.4 µM); with Pseudomonas aeruginosa [8] it was 16 µg/mL (≈ 41.6 µM).

Turning to `NC[C@H]1O[C@H](O[C@H]2[C@H](O)[C@@H](O[C@H]3O[C@H](CO)[C@@H](O)[C@H](N)[C@H]3O)[C@H](N)C[C@@H]2N)[C@H](N)C[C@@H]1O` [TOBRAMYCIN], the MIC in the assay with Pseudomonas aeruginosa [1] amounted to 0.25 µg/mL (≈ 0.535 µM); against Pseudomonas aeruginosa [15] it was 0.25 µg/mL (≈ 0.535 µM); against Pseudomonas aeruginosa [2] it was 0.5 µg/mL (≈ 1.07 µM); against Pseudomonas aeruginosa [3], 0.25 µg/mL (≈ 0.535 µM); with Pseudomonas aeruginosa [4] it was 0.25 µg/mL (≈ 0.535 µM); in the assay on Pseudomonas aeruginosa [16], 0.5 µg/mL (≈ 1.07 µM). Moreover, the MIC in the assay on Pseudomonas aeruginosa [17] is 0.5 µg/mL (≈ 1.07 µM); in the assay on Pseudomonas aeruginosa [18] it was 0.25 µg/mL (≈ 0.535 µM); against Pseudomonas aeruginosa [5] it was 0.25 µg/mL (≈ 0.535 µM); with Pseudomonas aeruginosa [19], 0.5 µg/mL (≈ 1.07 µM); with Pseudomonas aeruginosa [20], 1 µg/mL (≈ 2.14 µM); against Pseudomonas aeruginosa [6], 0.12 µg/mL (≈ 0.257 µM). The MIC against Pseudomonas aeruginosa [7] and with Pseudomonas aeruginosa [8] was 0.25 µg/mL (≈ 0.535 µM) in each case.

Turning to GENTAMICIN, the MIC was 1 µg/mL against Pseudomonas aeruginosa [1]; 2 µg/mL against Pseudomonas aeruginosa [2]; 2 µg/mL against Pseudomonas aeruginosa [16]; 2 µg/mL in the assay with Pseudomonas aeruginosa [17]; 1 µg/mL against Pseudomonas aeruginosa [18]; 1 µg/mL in the assay on Pseudomonas aeruginosa [5]. In addition, the MIC with Pseudomonas aeruginosa [19] came out at 2 µg/mL; in the assay with Pseudomonas aeruginosa [20], 2 µg/mL; with Pseudomonas aeruginosa [6], 0.25 µg/mL; against Pseudomonas aeruginosa [8], 0.25 µg/mL.
